What was measured:
ANO1 = target: T1, ANO1 (Homo sapiens, UniProt Q5XXA6, DEL476-501); test: YFP fluorescence quenching assay in ANO1-overexpressing FRT cell line; type: cell-based
T1 sequence (Q5XXA6 with tags, fused parts or gaps isoform Q5XXA6-5 DEL539-564): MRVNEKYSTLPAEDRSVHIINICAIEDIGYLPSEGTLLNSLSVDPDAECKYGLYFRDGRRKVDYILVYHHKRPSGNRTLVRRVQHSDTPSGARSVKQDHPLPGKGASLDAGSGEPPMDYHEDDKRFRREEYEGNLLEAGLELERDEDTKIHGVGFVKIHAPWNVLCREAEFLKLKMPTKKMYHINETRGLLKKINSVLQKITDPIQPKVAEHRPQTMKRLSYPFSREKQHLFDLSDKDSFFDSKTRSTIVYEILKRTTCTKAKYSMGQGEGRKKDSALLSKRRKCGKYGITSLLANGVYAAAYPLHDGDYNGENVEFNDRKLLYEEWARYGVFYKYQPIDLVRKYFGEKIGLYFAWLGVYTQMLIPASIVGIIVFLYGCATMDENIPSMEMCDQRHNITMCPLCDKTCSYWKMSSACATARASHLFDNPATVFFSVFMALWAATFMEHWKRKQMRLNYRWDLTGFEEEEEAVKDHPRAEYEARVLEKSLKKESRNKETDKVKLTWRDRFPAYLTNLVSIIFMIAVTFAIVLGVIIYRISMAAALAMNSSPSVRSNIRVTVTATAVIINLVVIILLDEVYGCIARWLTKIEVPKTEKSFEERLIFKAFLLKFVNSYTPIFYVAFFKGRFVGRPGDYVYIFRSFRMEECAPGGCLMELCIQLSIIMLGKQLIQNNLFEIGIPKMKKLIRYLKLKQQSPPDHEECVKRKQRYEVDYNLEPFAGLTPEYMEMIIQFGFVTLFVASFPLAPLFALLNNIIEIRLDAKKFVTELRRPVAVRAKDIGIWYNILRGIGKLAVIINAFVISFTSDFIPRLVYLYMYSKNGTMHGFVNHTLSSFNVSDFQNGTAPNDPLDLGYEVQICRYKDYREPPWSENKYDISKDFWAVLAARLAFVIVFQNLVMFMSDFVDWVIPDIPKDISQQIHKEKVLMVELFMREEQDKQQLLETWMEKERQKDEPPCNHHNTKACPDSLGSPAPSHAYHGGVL

[1] = test system: intracellular Ca^2+ concentration; test: Intracellular Ca^2+ fluorescence; type: cell-based; details: 30 μmol/L compound, 200 μmol/L ATP, Cal520, control 2.3 folds
CHO cells = test: SRB proliferative cytotoxicity in CHO cells; type: cell-based, Chinese Hamster; details: 72 h
In short: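 CHO cells in DMEM with 10% FBS, seeded overnight, then exposed to test compound or DMSO vehicle for 72 h. Cells fixed with 10% TCA for 1 h at 4 °C and stained with 0.4% SRB in 1% acetic acid for 15 min in the dark. Washed with acetic acid, dye dissolved in 10 mmol/L Tris-base, absorbance read at 540 nm. n = 3, mean ± SEM, t-test vs DMSO control.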

SD rats [2] = test: Chronic constriction injury model; type: in vivo; details: rat CCI, Electronic Von Frey, vehicle 11.5
SD rats [3] = test: Formalin test on rat; type: in vivo; details: for number of foot lifts, phase 2: phase 2, vehicle 121 foot lifts
In short: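 30 min later, 50 μL 5% formalin injected into the left paw; controls received saline. Foot lifts counted over phase 1 (0–10 min) and phase 2 (10–60 min). Mean ± SD; ANOVA vs vehicle.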

[4] = Stability under different pH conditions; type: physicochemical; details: 37 °C, 100 μmol/L, mean ± SD, n = 3
In short: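 Test compound diluted to 100 μmol/L in phosphate buffers at pH 1.0, 4.0, 6.8, 7.4 and 9.0 and held in a 37 °C water bath. HPLC−UV peak area measured at 0, 2 and 5 h; residual expressed relative to the 0 h peak area.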

## CC(C)(C)c1ccc(C(=O)Nc2sc3c(c2C(=O)O)-c2ccccc2CC3)cc1 [Compound 53, 2-(4-(tert-Butyl)benzamido)-4,5-dihydronaphtho [2,1-b] thiophene-1-carboxylic acid]
ANO1
  IC50: 5.15 µM

## COc1ccc2c(c1)Cc1sc(NC(=O)c3ccc(C(C)(C)C)cc3)c(C(=O)O)c1-2 [Compound 48, 2-(4-(tert-Butyl)benzamido)-6-methoxy-8H-indeno [2,1-b] thiophene-3-carboxylic acid]
ANO1
  IC50: 28.9 µM

## CC(C)(C)c1ccc(C(=O)Nc2scc(-c3ccc(Cl)cc3)c2C(=O)O)cc1 [Compound 34, 2-(4-(tert-Butyl)benzamido)-4-(4-chlorophenyl) thiophene-3-carboxylic acid]
ANO1
  IC50: 1.34 µM

## CC(C)(C)c1ccc(C(=O)Nc2scc(-c3ccc4ccccc4c3)c2C(=O)O)cc1 [Compound 39, 2-(4-(tert-Butyl)benzamido)-4-(naphthalen-2-yl) thiophene-3-carboxylic acid]
ANO1
  IC50: 1.29 µM

## CCOC(=O)C1=C(COCCN)NC(C)=C(C(=O)OC)C1c1ccccc1Cl (stereo not shown) [Amlodipine, reference compound]
[1]
  maximum relative fluorescence units (RFU) vs initial value (Ca^2+ influx): remained unchanged

## CC(C)(C)c1ccc(C(=O)Nc2sc3c(c2C(=O)O)-c2ccccc2C3)cc1 [Compound 47, 2-(4-(tert-Butyl)benzamido)-8H-indeno [2,1-b] thiophene-3-carboxylic acid]
ANO1
  IC50: 12.6 µM

## CC(C)(C)c1ccc(C(=O)Nc2scc(-c3ccc(C(C)(C)C)cc3)c2C(=O)O)cc1 [Compound 36, 2-(4-(tert-Butyl)benzamido)-4-(4-(tert-butyl)phenyl) thiophene-3-carboxylic acid]
ANO1
  IC50: 3.67 µM

## O=C(Nc1sc2c(c1C(=O)O)-c1ccccc1C2)c1ccc2ccccc2c1 [Compound 50, 2-(2-Naphthamido)-8H-indeno [2,1-b] thiophene-3-carboxylic acid]
ANO1
  IC50: 1.91 µM

## O=C(Nc1scc(-c2ccc(Cl)cc2)c1C(=O)O)c1ccc2ccccc2c1 [Compound 43, 2-(2-Naphthamido)-4-(4-chlorophenyl) thiophene-3-carboxylic acid]
ANO1
  IC50: 2.45 µM

## O=C(O)c1c(NC(=O)c2cccc3ccccc23)sc2c1-c1ccccc1C2 [Compound 51, 2-(1-Naphthamido)-8H-indeno [2,1-b] thiophene-3-carboxylic acid]
ANO1
  IC50: 2.21 µM

## CC(C)(C)c1ccc(C(=O)Nc2sc3c(c2C(=O)O)-c2ccccc2C3(C)C)cc1 [Compound 52, 2-(4-(tert-Butyl)benzamido)-8,8-dimethyl-8H-indeno [2,1-b] thiophene-3-carboxylic acid]
ANO1
  IC50: 3.33 µM

## O=C(Nc1scc(-c2ccc(Cl)cc2)c1C(=O)O)c1ccc(Cl)cc1Cl [Compound 44, 4-(4-Chlorophenyl)-2-(2,4-dichlorobenzamido)thiophene-3-carboxylic acid]
ANO1
  IC50: 1.24 µM

## CC(C)(C)c1ccc(C(=O)Nc2scc(-c3ccc(-c4ccccc4)cc3)c2C(=O)O)cc1 [Compound 37, 4-([1,1′-Biphenyl]-4-yl)-2-(4-(tert-butyl)benzamido) thiophene-3-carboxylic acid]
ANO1
  IC50: 2.3 µM

## CCc1c(C)nc(SCC(=O)Nc2nc(-c3ccc(OC)cc3)cs2)[nH]c1=O [Compound T16Ainh-A01]
CHO cells; 1 and 3 μmol/L
  effect on CHO cell proliferation: weak effect

## CC(C)C[C@H](CN)CC(=O)O [Pregabalin]
SD rats [2]; 40 mg/kg i.g.
  PTI, pain threshold rate change (%) of 1 h compared to 0 h: 60.4%
SD rats [3]; 40 mg/kg i.g.
  number of foot lifts, phase 2: 44 foot lifts

## CC(C)(C)C1CCc2c(sc(NC(=O)c3ccco3)c2C(=O)O)C1 (stereo not shown) [Compound 1, 6-(tert-Butyl)-2-(furan-2-carboxamido)-4,5,6,7-tetrahydrobenzo[b]thiophene-3-carboxylic acid, reference compound]
CHO cells; all concentrations tested
  effect on CHO cell proliferation: inhibited cell proliferation
[4]; pH 1.0, 5 h
  5 h residual compound under different pH (%) pH 1.0: 93.8 ± 4.0%
[4]; pH 4.0, 5 h
  5 h residual compound under different pH (%) pH 4.0: 85.3 ± 8.1%
[4]; pH 6.8, 5 h
  5 h residual compound under different pH (%) pH 6.8: 94.9 ± 2.9%
[4]; pH 7.4, 5 h
  5 h residual compound under different pH (%) pH 7.4: 98.7 ± 0.7%
[4]; pH 9.0, 5 h
  5 h residual compound under different pH (%) pH 9.0: 97.6 ± 1.2%
SD rats [3]; 80 mg/kg i.g., phase 2
  analgesic effect in phase 2 compared with vehicle: no significant analgesic effect
SD rats [3]; 80 mg/kg i.g.
  number of foot lifts, phase 2: 84 foot lifts

## CCOC(=O)Nc1ccc(NCc2ccc(F)cc2)nc1N [Flupirtine]
SD rats [2]; 100 mg/kg i.g.
  PTI, pain threshold rate change (%) of 1 h compared to 0 h: 36.2%
SD rats [3]; 200 mg/kg i.g.
  number of foot lifts, phase 2: 74 foot lifts

## CC(C)(C)c1ccc(C(=O)Nc2scc(-c3ccc(F)cc3)c2C(=O)O)cc1 [Compound 33, 2-(4-(tert-Butyl)benzamido)-4-(4-fluorophenyl) thiophene-3-carboxylic acid]
ANO1
  IC50: 9.62 µM

## COc1ccc(-c2csc(NC(=O)c3cccs3)c2C(=O)O)cc1 [Compound 40, 4-(4-Methoxyphenyl)-2-(thiophene-2-carboxamido) thiophene-3-carboxylic acid]
ANO1
  IC50: 25.5 µM

## O=C(Nc1scc(-c2ccc(Cl)cc2)c1C(=O)O)c1cccs1 [Compound 45, 4-(4-Chlorophenyl)-2-(thiophene-2-carboxamido) thiophene-3-carboxylic acid]
ANO1
  IC50: 1.74 µM

## O=C(Nc1sc2c(c1C(=O)O)-c1ccccc1C2)c1cccs1 [Compound 49, 2-(Thiophene-2-carboxamido)-8H-indeno [2,1-b] thiophene-3-carboxylic acid]
ANO1
  IC50: 11.3 µM

## COc1ccc(C(=O)Nc2scc(-c3ccc(C(C)(C)C)cc3)c2C(=O)O)cc1 [Compound 41, 4-(4-(tert-Butyl)phenyl)-2-(4-methoxybenzamido) thiophene-3-carboxylic acid]
ANO1
  IC50: 2.28 µM

## CC(C)(C)c1ccc(C(=O)Nc2scc(-c3ccc(Cl)cc3Cl)c2C(=O)O)cc1 [Compound 38, 2-(4-(tert-Butyl)benzamido)-4-(2,4-dichlorophenyl) thiophene-3-carboxylic acid]
ANO1
  IC50: > 100 µM

## CC(C)(C)c1ccc(C(=O)Nc2scc(-c3ccc(C(F)(F)F)cc3)c2C(=O)O)cc1 [Compound 35, 2-(4-(tert-Butyl)benzamido)-4-(4-(trifluoromethyl)phenyl) thiophene-3-carboxylic acid]
ANO1
  IC50: > 100 µM

## Cc1ccc(C(=O)Nc2scc(-c3ccc(Cl)cc3)c2C(=O)O)c2ccccc12 [Compound 46, 4-(4-Chlorophenyl)-2-(4-methyl-1-naphthamido) thiophene-3-carboxylic acid]
ANO1
  IC50: 14.5 µM
